Measured values published in ChEMBL document CHEMBL4689842, “EUbOPEN Chemogenomics Library wave 1” (2021).
Values joined by “and” are separate entries in the source; they are usually repeats but may differ in a detail not shown here. Equal entries are not always repeated.

Tested on: U2OS
Test: Multiplex assay against U2OS
Format: toxicity, cell-based
Conditions: human
Method in brief: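 Per cents of healthy-nucleus cells form the tubulin, mitochondrial-mass and membrane-permeability phenotype values. Live cells were stained at seeding with Hoechst33342, BioTracker Green Microtubule Cytoskeleton Dye, MitoTracker Red and Annexin V Alexa Fluor 680. After compound addition they were imaged on a CQ1 microscope at 37°C and 5% CO2, and CellPathfinder machine-learning gating split them into Hoechst high-intensity objects or normal cells, normal cells into healthy, pyknosed or fragmented nuclei, and pyknosed cells into mitotic or apoptotic.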

[1] = 12 h, 1 µM, compound concentration 1 uM, replicate 1
[2] = 12 h, 1 µM, compound concentration 1 uM, replicate 2
[3] = 12 h, 10 µM, compound concentration 10 uM, replicate 1
[4] = 12 h, 10 µM, compound concentration 10 uM, replicate 2
[5] = 24 h, 1 µM, compound concentration 1 uM, replicate 1
[6] = 24 h, 1 µM, compound concentration 1 uM, replicate 2
[7] = 24 h, 10 µM, compound concentration 10 uM, replicate 1
[8] = 24 h, 10 µM, compound concentration 10 uM, replicate 2
[9] = 48 h, 1 µM, compound concentration 1 uM, replicate 1
[10] = 48 h, 1 µM, compound concentration 1 uM, replicate 2
[11] = 48 h, 10 µM, compound concentration 10 uM, replicate 1
[12] = 48 h, 10 µM, compound concentration 10 uM, replicate 2

C=C1/C(=C\C=C2/CCC[C@]3(C)[C@@H]([C@H](C)/C=C/[C@H](C)C(C)C)CC[C@@H]23)C[C@@H](O)C[C@@H]1O [DOXERCALCIFEROL]
Population Apoptotic (%) [1]: 38% | Population Fragmented Nuclei (%) [1]: 9% | Population Healthy Nuclei (%) [1]: 82% | Population Hoechst High Intensity Objects (%) [1]: 6% | Population Membrane Permeable-Phenotype (%) [1]: 5% | Population Mitochondria Different-Phenotype (%) [1]: 11% | Population Mitotic Cells (%) [1]: 61% | Population Normal (%) [1]: 93% | Population Pyknosed Nuclei (%) [1]: 8% | Population Tubulin-Different-Phenotype (%) [1]: 17% | Total Cell Count [1]: 2 | Population Apoptotic (%) [2]: 40% | Population Fragmented Nuclei (%) [2]: 1% | Population Healthy Nuclei (%) [2]: 90% | Population Hoechst High Intensity Objects (%) [2]: 1% | Population Mitochondria Different-Phenotype (%) [2]: 14% | Population Mitotic Cells (%) [2]: 60% | Population Normal (%) [2]: 98% | Population Tubulin-Different-Phenotype (%) [2]: 9% | Total Cell Count [2]: 111 | Population Apoptotic (%) [3]: 36% | Population Fragmented Nuclei (%) [3]: 20% | Population Healthy Nuclei (%) [3]: 60% | Population Hoechst High Intensity Objects (%) [3]: 9% | Population Membrane Permeable-Phenotype (%) [3]: 8% | Population Mitochondria Different-Phenotype (%) [3]: 17% | Population Mitotic Cells (%) [3]: 63% | Population Normal (%) [3]: 90% | Population Pyknosed Nuclei (%) [3]: 19% | Population Tubulin-Different-Phenotype (%) [3]: 8% | Total Cell Count [3]: 160 | Population Apoptotic (%) [4]: 0% | Population Fragmented Nuclei (%) [4]: 27% | Population Healthy Nuclei (%) [4]: 67% | Population Hoechst High Intensity Objects (%) [4]: 6% | Population Membrane Permeable-Phenotype (%) [4]: 2% | Population Mitochondria Different-Phenotype (%) [4]: 21% | Population Mitotic Cells (%) [4]: 100% | Population Normal (%) [4]: 93% | Population Pyknosed Nuclei (%) [4]: 5% | Population Tubulin-Different-Phenotype (%) [4]: 13% | Total Cell Count [4]: 61 | Population Apoptotic (%) [5]: 7% | Population Fragmented Nuclei (%) [5]: 8% | Population Healthy Nuclei (%) [5]: 84% | Population Hoechst High Intensity Objects (%) [5]: 2% | Population Membrane Permeable-Phenotype (%) [5]: 3% | Population Mitochondria Different-Phenotype (%) [5]: 8% | Population Mitotic Cells (%) [5]: 92% | Population Normal (%) [5]: 97% | Population Pyknosed Nuclei (%) [5]: 6% | Population Tubulin-Different-Phenotype (%) [5]: 9% | Total Cell Count [5]: 1 | Population Apoptotic (%) [6]: 42% | Population Fragmented Nuclei (%) [6]: 5% | Population Healthy Nuclei (%) [6]: 86% | Population Hoechst High Intensity Objects (%) [6]: 4% | Population Membrane Permeable-Phenotype (%) [6]: 4% | Population Mitochondria Different-Phenotype (%) [6]: 7% | Population Mitotic Cells (%) [6]: 57% | Population Normal (%) [6]: 95% | Population Pyknosed Nuclei (%) [6]: 8% | Population Tubulin-Different-Phenotype (%) [6]: 14% | Total Cell Count [6]: 157 | Population Apoptotic (%) [7]: 56% | Population Fragmented Nuclei (%) [7]: 43% | Population Healthy Nuclei (%) [7]: 18% | Population Hoechst High Intensity Objects (%) [7]: 23% | Population Membrane Permeable-Phenotype (%) [7]: 11% | Population Mitochondria Different-Phenotype (%) [7]: 26% | Population Mitotic Cells (%) [7]: 43% | Population Normal (%) [7]: 76% | Population Pyknosed Nuclei (%) [7]: 37% | Population Tubulin-Different-Phenotype (%) [7]: 7% | Total Cell Count [7]: 197 | Population Apoptotic (%) [8]: 33% | Population Fragmented Nuclei (%) [8]: 25% | Population Healthy Nuclei (%) [8]: 70% | Population Hoechst High Intensity Objects (%) [8]: 3% | Population Membrane Permeable-Phenotype (%) [8]: 1% | Population Mitochondria Different-Phenotype (%) [8]: 16% | Population Mitotic Cells (%) [8]: 66% | Population Normal (%) [8]: 96% | Population Pyknosed Nuclei (%) [8]: 4% | Population Tubulin-Different-Phenotype (%) [8]: 13% | Total Cell Count [8]: 83 | Population Apoptotic (%) [9]: 21% | Population Fragmented Nuclei (%) [9]: 4% | Population Healthy Nuclei (%) [9]: 89% | Population Hoechst High Intensity Objects (%) [9]: 2% | Population Membrane Permeable-Phenotype (%) [9]: 2% | Population Mitochondria Different-Phenotype (%) [9]: 13% | Population Mitotic Cells (%) [9]: 78% | Population Normal (%) [9]: 97% | Population Pyknosed Nuclei (%) [9]: 6% | Population Tubulin-Different-Phenotype (%) [9]: 10% | Total Cell Count [9]: 5 | Population Apoptotic (%) [10]: 42% | Population Healthy Nuclei (%) [10]: 90% | Population Hoechst High Intensity Objects (%) [10]: 1% | Population Membrane Permeable-Phenotype (%) [10]: 0% | Population Mitotic Cells (%) [10]: 57% | Population Normal (%) [10]: 98% | Population Pyknosed Nuclei (%) [10]: 5% | Population Tubulin-Different-Phenotype (%) [10]: 11% | Total Cell Count [10]: 235 | Population Apoptotic (%) [11]: 47% | Population Fragmented Nuclei (%) [11]: 53% | Population Healthy Nuclei (%) [11]: 16% | Population Hoechst High Intensity Objects (%) [11]: 18% | Population Membrane Permeable-Phenotype (%) [11]: 25% | Population Mitochondria Different-Phenotype (%) [11]: 29% | Population Mitotic Cells (%) [11]: 52% | Population Normal (%) [11]: 81% | Population Pyknosed Nuclei (%) [11]: 30% | Population Tubulin-Different-Phenotype (%) [11]: 25% | Total Cell Count [11]: 316 | Population Apoptotic (%) [12]: 22% | Population Fragmented Nuclei (%) [12]: 12% | Population Healthy Nuclei (%) [12]: 79% | Population Hoechst High Intensity Objects (%) [12]: 3% | Population Membrane Permeable-Phenotype (%) [12]: 2% | Population Mitochondria Different-Phenotype (%) [12]: 22% | Population Mitotic Cells (%) [12]: 77% | Population Normal (%) [12]: 96% | Population Pyknosed Nuclei (%) [12]: 8% | Population Tubulin-Different-Phenotype (%) [12]: 28% | Total Cell Count [12]: 127

Cl.O=C(c1ccc(Nc2nccc(-c3cc4ccccc4s3)n2)cc1)N1CCC(N2CCCC2)CC1
Population Apoptotic (%) [1]: 31% | Population Fragmented Nuclei (%) [1]: 8% | Population Healthy Nuclei (%) [1]: 80% | Population Hoechst High Intensity Objects (%) [1]: 1% | Population Membrane Permeable-Phenotype (%) [1]: 18% | Population Mitochondria Different-Phenotype (%) [1]: 11% | Population Mitotic Cells (%) [1]: 68% | Population Normal (%) [1]: 98% | Population Pyknosed Nuclei (%) [1]: 11% | Population Tubulin-Different-Phenotype (%) [1]: 18% | Total Cell Count [1]: 145 | Population Apoptotic (%) [2]: 0% | Population Fragmented Nuclei (%) [2]: 20% | Population Healthy Nuclei (%) [2]: 75% | Population Hoechst High Intensity Objects (%) [2]: 25% | Population Membrane Permeable-Phenotype (%) [2]: 13% | Population Mitochondria Different-Phenotype (%) [2]: 19% | Population Mitotic Cells (%) [2]: 100% | Population Normal (%) [2]: 74% | Population Pyknosed Nuclei (%) [2]: 4% | Population Tubulin-Different-Phenotype (%) [2]: 19% | Total Cell Count [2]: 110 | Population Apoptotic (%) [3]: 68% and 85% | Population Fragmented Nuclei (%) [3]: 15% and 25% | Population Healthy Nuclei (%) [3]: 6% | Population Hoechst High Intensity Objects (%) [3]: 5% and 7% | Population Membrane Permeable-Phenotype (%) [3]: 46% and 76% | Population Mitochondria Different-Phenotype (%) [3]: 92% | Population Mitotic Cells (%) [3]: 31% and 14% | Population Normal (%) [3]: 94% and 92% | Population Pyknosed Nuclei (%) [3]: 77% and 66% | Total Cell Count [3]: 174 and 176 | Population Apoptotic (%) [4]: 93% and 70% | Population Fragmented Nuclei (%) [4]: 35% and 26% | Population Healthy Nuclei (%) [4]: 7% and 13% | Population Membrane Permeable-Phenotype (%) [4]: 50% and 54% | Population Mitochondria Different-Phenotype (%) [4]: 100% and 81% | Population Normal (%) [4]: 78% and 93% | Population Pyknosed Nuclei (%) [4]: 57% and 60% | Population Tubulin-Different-Phenotype (%) [4]: 100% and 90% | Total Cell Count [4]: 73 | Population Apoptotic (%) [5]: 38% | Population Fragmented Nuclei (%) [5]: 10% | Population Healthy Nuclei (%) [5]: 81% | Population Hoechst High Intensity Objects (%) [5]: 3% | Population Membrane Permeable-Phenotype (%) [5]: 19% | Population Mitochondria Different-Phenotype (%) [5]: 16% | Population Mitotic Cells (%) [5]: 61% | Population Normal (%) [5]: 96% | Population Pyknosed Nuclei (%) [5]: 8% | Population Tubulin-Different-Phenotype (%) [5]: 14% | Total Cell Count [5]: 148 | Population Apoptotic (%) [6]: 44% | Population Fragmented Nuclei (%) [6]: 25% | Population Healthy Nuclei (%) [6]: 68% | Population Hoechst High Intensity Objects (%) [6]: 14% | Population Membrane Permeable-Phenotype (%) [6]: 12% | Population Mitochondria Different-Phenotype (%) [6]: 11% | Population Mitotic Cells (%) [6]: 55% | Population Normal (%) [6]: 85% | Population Pyknosed Nuclei (%) [6]: 5% | Population Tubulin-Different-Phenotype (%) [6]: 13% | Total Cell Count [6]: 97 | Population Apoptotic (%) [7]: 94% and 98% | Population Fragmented Nuclei (%) [7]: 31% and 18% | Population Healthy Nuclei (%) [7]: 4% and 9% | Population Hoechst High Intensity Objects (%) [7]: 12% and 23% | Population Membrane Permeable-Phenotype (%) [7]: 100% | Population Mitochondria Different-Phenotype (%) [7]: 100% and 80% | Population Mitotic Cells (%) [7]: 5% and 1% | Population Normal (%) [7]: 87% and 76% | Population Pyknosed Nuclei (%) [7]: 63% and 71% | Population Tubulin-Different-Phenotype (%) [7]: 100% | Total Cell Count [7]: 171 and 213 | Population Apoptotic (%) [8]: 100% | Population Fragmented Nuclei (%) [8]: 36% and 26% | Population Healthy Nuclei (%) [8]: 16% | Population Hoechst High Intensity Objects (%) [8]: 14% and 31% | Population Mitotic Cells (%) [8]: 0% | Population Normal (%) [8]: 85% and 68% | Population Pyknosed Nuclei (%) [8]: 59% and 58% | Population Tubulin-Different-Phenotype (%) [8]: 87% | Total Cell Count [8]: 192 and 76 | Population Apoptotic (%) [11]: 98% | Population Fragmented Nuclei (%) [11]: 32% | Population Healthy Nuclei (%) [11]: 6% | Population Hoechst High Intensity Objects (%) [11]: 26% | Population Membrane Permeable-Phenotype (%) [11]: 75% | Population Mitochondria Different-Phenotype (%) [11]: 100% | Population Mitotic Cells (%) [11]: 1% | Population Normal (%) [11]: 73% | Population Pyknosed Nuclei (%) [11]: 61% | Population Tubulin-Different-Phenotype (%) [11]: 100% | Total Cell Count [11]: 154 | Population Apoptotic (%) [12]: 100% | Population Fragmented Nuclei (%) [12]: 28% | Population Healthy Nuclei (%) [12]: 50% | Population Hoechst High Intensity Objects (%) [12]: 44% | Population Membrane Permeable-Phenotype (%) [12]: 100% | Population Mitotic Cells (%) [12]: 0% | Population Normal (%) [12]: 55% | Population Pyknosed Nuclei (%) [12]: 21% | Total Cell Count [12]: 77
